{
  "source": "paper PMC8602434",
  "about": "(Drugs in R&D, 2021)",
  "type_in_all_cases": "in vivo",
  "key": {"[1]": {"experiment": "Mouse pharmacokinetics, single sc or iv dose, plasma LC-MS", "details": "for AUC∞: plasma LC-MS"}, "[2]": {"experiment": "Dog 28-day toxicology study with pharmacokinetic analysis, sc"}, "[3]": {"experiment": "Healthy volunteers, multiple-dose arm, sc once daily for 7 days", "details": "human", "how_it_was_run": "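Double-blind, placebo-controlled abdominal sc dosing once daily for 7 days: 1.0 or 3.0 mg, cohorts of 10 (8 active, 2 placebo). Serial blood on Day 1 (predose to 24 h), peak/trough on Days 2–6, Day 7 (predose to 16 h), then to 48 h after last dose. Validated bioanalytical method. Noncompartmental: Day 7 values as steady state, AUCτ, accumulation ratio. AEs recorded.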"}, "[4]": {"details": "1.0 mg sc once daily, Day 7, geometric mean, n=5"}, "[5]": {"details": "1.0 mg sc once daily, Day 7, median, n=5"}, "[6]": {"details": "1.0 mg sc once daily, Day 7, median, n=8"}, "[7]": {"details": "3.0 mg sc once daily, Day 1, geometric mean, n=7"}, "[8]": {"details": "3.0 mg sc once daily, Day 1, geometric mean, n=8"}, "[9]": {"details": "3.0 mg sc once daily, Day 1, median, n=7"}, "[10]": {"details": "3.0 mg sc once daily, Day 1, median, n=8"}, "[11]": {"details": "3.0 mg sc once daily, Day 7, geometric mean, n=8"}, "[12]": {"details": "3.0 mg sc once daily, Day 7, mean (SD), n=8"}, "[13]": {"details": "3.0 mg sc once daily, Day 7, median, n=6"}, "[14]": {"details": "3.0 mg sc once daily, Day 7, median, n=8"}},
  "data": [
    {"smiles": "CCCC[C@H](NC(C)=O)C(=O)N[C@H]1CCC(=O)NC[C@@H](C(=O)N[C@@H](Cc2c[nH]c3ccccc23)C(N)=O)NC(=O)[C@H](CCCNC(=N)N)NC(=O)[C@@H](Cc2ccccc2)NC(=O)[C@H](Cc2c[nH]cn2)NC1=O", "note": "[PL8177]", "values": [
      {"measurement": "F (bioavailability)", "setting": "[1]; 1 mg/kg sc versus iv", "value": 0.63},
      {"measurement": "t½", "setting": "[1]; single 1 mg/kg iv", "value": 12, "unit": "min"},
      {"measurement": "AUC∞", "setting": "[1]; single 1 mg/kg iv", "value": 753, "unit": "ng·h/mL"},
      {"measurement": "Cmax", "setting": "[1]; single 1 mg/kg sc", "value": 703, "unit": "ng/mL"},
      {"measurement": "tmax", "setting": "[1]; single 1 mg/kg sc", "value": 4.98, "unit": "min"},
      {"measurement": "t½", "setting": "[1]; single 1 mg/kg sc", "value": 15.6, "unit": "min"},
      {"measurement": "AUC∞", "setting": "[1]; single 1 mg/kg sc", "value": 476, "unit": "ng·h/mL"},
      {"measurement": "Cmax", "setting": "[1]; single 3 mg/kg sc", "value": 2440, "unit": "ng/mL"},
      {"measurement": "tmax", "setting": "[1]; single 3 mg/kg sc", "value": 15, "unit": "min"},
      {"measurement": "t½", "setting": "[1]; single 3 mg/kg sc", "value": 30, "unit": "min"},
      {"measurement": "AUC∞", "setting": "[1]; single 3 mg/kg sc", "value": 1727, "unit": "ng·h/mL"},
      {"measurement": "Accumulation ratio (Rac), AUClast day 28/AUClast day 1", "setting": "[2]; 1.5- and 9.0-mg doses as printed", "value": 0.8},
      {"measurement": "Accumulation ratio (Rac), AUClast day 28/AUClast day 1", "setting": "[2]; 40-mg dose", "value": 1.8},
      {"measurement": "Difference between mean Cmax and AUClast values, multiple-dose versus single-dose", "setting": "[2]; sc", "value": "< 2", "unit": "fold"},
      {"measurement": "t½", "setting": "[3]; 1.0 mg sc once daily, Day 1, geometric mean, n=6", "value": 4.1, "unit": "h"},
      {"measurement": "CL/F", "setting": "[3]; 1.0 mg sc once daily, Day 1, median, n=6", "value": 20.2, "unit": "L/h"},
      {"measurement": "AI (accumulation index)", "setting": "[3]; [4]", "value": 1.1},
      {"measurement": "t½", "setting": "[3]; [4]", "value": 6.7, "unit": "h"},
      {"measurement": "AUCτ", "setting": "[3]; 1.0 mg sc once daily, Day 7, geometric mean, n=8", "value": 51.2, "unit": "ng·h/mL"},
      {"measurement": "AI (accumulation index)", "setting": "[3]; 1.0 mg sc once daily, Day 7, mean (SD), n=5", "value": "1.1 (0.1)"},
      {"measurement": "AUCτ", "setting": "[3]; 1.0 mg sc once daily, Day 7, mean (SD), n=8", "value": "52.9 (15.0) ng·h/mL"},
      {"measurement": "AI (accumulation index)", "setting": "[3]; [5]", "value": 1.1},
      {"measurement": "AUC∞", "setting": "[3]; [5]", "value": 51.8, "unit": "ng·h/mL"},
      {"measurement": "Vd/Fss", "setting": "[3]; [5]", "value": 174, "unit": "L"},
      {"measurement": "AUCτ", "setting": "[3]; [6]", "value": 48.3, "unit": "ng·h/mL"},
      {"measurement": "tmax", "setting": "[3]; [6]", "value": 30, "unit": "min"},
      {"measurement": "AUC∞", "setting": "[3]; [7]", "value": 169.0, "unit": "ng·h/mL"},
      {"measurement": "AUC∞/dose", "setting": "[3]; [7]", "value": 56.5, "unit": "ng·h/mL/mg"},
      {"measurement": "Cmax", "setting": "[3]; [8]", "value": 53.7, "unit": "ng/mL"},
      {"measurement": "Cmax/dose", "setting": "[3]; [8]", "value": 17.9, "unit": "ng/mL/mg"},
      {"measurement": "AUC∞/dose", "setting": "[3]; 3.0 mg sc once daily, Day 1, mean (SD), n=7", "value": "57.2 (10.2) ng·h/mL/mg"},
      {"measurement": "Cmax/dose", "setting": "[3]; 3.0 mg sc once daily, Day 1, mean (SD), n=8", "value": "18.1 (3.2) ng/mL/mg"},
      {"measurement": "AUC∞", "setting": "[3]; [9]", "value": 159.0, "unit": "ng·h/mL"},
      {"measurement": "AUC∞/dose", "setting": "[3]; [9]", "value": 53.0, "unit": "ng·h/mL/mg"},
      {"measurement": "CL/F", "setting": "[3]; [9]", "value": 18.9, "unit": "L/h"},
      {"measurement": "t½", "setting": "[3]; [9]", "value": 9.6, "unit": "h"},
      {"measurement": "AUC0–t", "setting": "[3]; [10]", "value": 145.0, "unit": "ng·h/mL"},
      {"measurement": "Cmax", "setting": "[3]; [10]", "value": 50.0, "unit": "ng/mL"},
      {"measurement": "AI (accumulation index)", "setting": "[3]; 3.0 mg sc once daily, Day 7, geometric mean, n=6", "value": 1.4},
      {"measurement": "AUCτ", "setting": "[3]; [11]", "value": 174.0, "unit": "ng·h/mL"},
      {"measurement": "AUCτ/dose", "setting": "[3]; [11]", "value": 58.1, "unit": "ng·h/mL/mg"},
      {"measurement": "Cmax/dose", "setting": "[3]; [11]", "value": 19.1, "unit": "ng/mL/mg"},
      {"measurement": "AI (accumulation index)", "setting": "[3]; 3.0 mg sc once daily, Day 7, mean (SD), n=6", "value": "1.4 (0.2)"},
      {"measurement": "AUCτ", "setting": "[3]; [12]", "value": "177.0 (36.0) ng·h/mL"},
      {"measurement": "AUCτ/dose", "setting": "[3]; [12]", "value": "59.1 (12.0) ng·h/mL/mg"},
      {"measurement": "Cmax/dose", "setting": "[3]; [12]", "value": "19.5 (4.52) ng/mL/mg"},
      {"measurement": "AI (accumulation index)", "setting": "[3]; [13]", "value": 1.3},
      {"measurement": "AUC∞", "setting": "[3]; [13]", "value": 200.0, "unit": "ng·h/mL"},
      {"measurement": "AUCτ", "setting": "[3]; [14]", "value": 171.0, "unit": "ng·h/mL"},
      {"measurement": "AUCτ/dose", "setting": "[3]; [14]", "value": 57.1, "unit": "ng·h/mL/mg"},
      {"measurement": "AEs leading to study discontinuation, serious AEs, or severe AEs", "setting": "[3]; multiple-dose arm", "value": "no reports"},
      {"measurement": "Dose linearity for AUC∞ and Cmax", "setting": "[3]; multiple-dose arm", "value": "inconclusive"},
      {"measurement": "Intact drug excreted in the urine", "setting": "[3]; multiple-dose arm", "value": "≤ 1", "unit": "%"},
      {"measurement": "Most commonly reported AEs", "setting": "[3]; multiple-dose arm", "value": "injection-site pain, erythema, and induration"},
      {"measurement": "Time after dosing at which Cmax was generally reached (tmax)", "setting": "[3]; multiple-dose arm", "value": "15 to 45", "unit": "min"}
    ]}
  ]
}
